From ChEMBL document CHEMBL4251563, “Design and synthesis of thienopyrimidine urea derivatives with potential cytotoxic and pro-apoptotic activity against breast cancer cell line MCF-7” (Eur J Med Chem, 2018) come the findings set out here.

The test system of assay [1] is MCF7. The experiment in a line: Antiproliferative activity against human MCF7 cells after 48 hrs by sulforhodamine B assay. It is filed as functional, cell-based. Conditions: MCF7, 48 h. The procedure, abridged:
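MCF-7 cells seeded at 5×10^4–10^5 cells/well, allowed to attach 24 h, then exposed to 0, 5, 12.5, 25 and 50 µg/mL for 48 h. Compounds were dissolved in DMSO and diluted with saline; controls got vehicle only; four wells per concentration. Cells fixed with cold 50% TCA, stained with 0.4% SRB, dye solubilised in 10 mM tris pH 10.5, OD read at 564 nm. Survival fraction = OD treated/OD control; IC50 taken from the survival-versus-concentration plot.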
(In general: Sulforhodamine B stains cellular protein and so reports cell mass.)

The test system of assay [2] is MCF7. The experiment in a line: Induction of apoptosis in human MCF7 cells assessed as late apoptotic cells at 7.1 uM after 24 hrs by Annexin V-FITC/propidium iodide staining based flow cytometry (reference value: 0.3%). The class given is functional.
Assay [3] relates to MCF7. Description: Induction of apoptosis in human MCF7 cells assessed as active caspase3 expression levels at 7.1 uM after 24 hrs by SYBR Green dye-based RT-PCR analysis (reference value: 75 IU/ml). The class given is functional.
Assay [4] deals with MCF7. Description: Potency index, ratio of doxorubicin IC50 to compound IC50 for antiproliferative activity against human MCF7 cells. The class given is functional.
Assay [5] deals with MCF7. The experiment in a line: Induction of apoptosis in human MCF7 cells assessed as p53 expression levels at 7.1 uM after 24 hrs by SYBR Green dye-based RT-PCR analysis (reference value: 244 IU/ml). The class given is functional.
The subject of assay [6] is MCF7. The experiment in a line: Induction of apoptosis in human MCF7 cells assessed as early apoptotic cells at 7.1 uM after 24 hrs by Annexin V-FITC/propidium iodide staining based flow cytometry (reference value: 0.7%). The class given is functional. (In general: Flow cytometry measures light scatter and fluorescence of single cells or particles in a stream.)
The subject of assay [7] is MCF7. The experiment in a line: Induction of apoptosis in human MCF7 cells assessed as viable cells at 7.1 uM after 24 hrs by Annexin V-FITC/propidium iodide staining based flow cytometry (reference value: 99.9%). It is filed as functional.
The subject of assay [8] is MCF7. The experiment in a line: Induction of apoptosis in human MCF7 cells assessed as Bcl2 expression levels at 7.1 uM after 24 hrs by SYBR Green dye-based RT-PCR analysis (reference value: 538306 IU/ml). The class given is functional.
In assay [9] the test system is MCF7. Description: Cell cycle arrest in human MCF7 cells assessed as increase in accumulation at pre-G1 phase at 7.1 uM after 24 hrs by propidium iodide staining-based flow cytometry relative to control. The class given is functional. The procedure, abridged:
(§1)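 MCF-7 cells treated 24 h with 7.10 µM. Cells washed with ice-cold PBS, fixed in ice-cold 70% ethanol, resuspended with 0.1 mg/mL RNase and stained with propidium iodide. DNA content read by FACSCalibur flow cytometry to give phase distribution (pre-G1/sub-G1, G1, S, G2/M).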

For assay [10], the system named is MCF7. The experiment in a line: Cell cycle arrest in human MCF7 cells assessed as increase in accumulation at G2/M phase at 7.1 uM after 24 hrs by propidium iodide staining-based flow cytometry relative to control. It is filed as functional. The essentials:
as §1

The target of assay [11] is T1, Vascular endothelial growth factor receptor 2 (Homo sapiens, UniProt P35968). Description: Inhibition of human VEGFR2 after 2 hrs by ELISA. (In general: In an ELISA, binding on a coated surface is turned into a signal by an enzyme label.)
T1 sequence (P35968 whole entry): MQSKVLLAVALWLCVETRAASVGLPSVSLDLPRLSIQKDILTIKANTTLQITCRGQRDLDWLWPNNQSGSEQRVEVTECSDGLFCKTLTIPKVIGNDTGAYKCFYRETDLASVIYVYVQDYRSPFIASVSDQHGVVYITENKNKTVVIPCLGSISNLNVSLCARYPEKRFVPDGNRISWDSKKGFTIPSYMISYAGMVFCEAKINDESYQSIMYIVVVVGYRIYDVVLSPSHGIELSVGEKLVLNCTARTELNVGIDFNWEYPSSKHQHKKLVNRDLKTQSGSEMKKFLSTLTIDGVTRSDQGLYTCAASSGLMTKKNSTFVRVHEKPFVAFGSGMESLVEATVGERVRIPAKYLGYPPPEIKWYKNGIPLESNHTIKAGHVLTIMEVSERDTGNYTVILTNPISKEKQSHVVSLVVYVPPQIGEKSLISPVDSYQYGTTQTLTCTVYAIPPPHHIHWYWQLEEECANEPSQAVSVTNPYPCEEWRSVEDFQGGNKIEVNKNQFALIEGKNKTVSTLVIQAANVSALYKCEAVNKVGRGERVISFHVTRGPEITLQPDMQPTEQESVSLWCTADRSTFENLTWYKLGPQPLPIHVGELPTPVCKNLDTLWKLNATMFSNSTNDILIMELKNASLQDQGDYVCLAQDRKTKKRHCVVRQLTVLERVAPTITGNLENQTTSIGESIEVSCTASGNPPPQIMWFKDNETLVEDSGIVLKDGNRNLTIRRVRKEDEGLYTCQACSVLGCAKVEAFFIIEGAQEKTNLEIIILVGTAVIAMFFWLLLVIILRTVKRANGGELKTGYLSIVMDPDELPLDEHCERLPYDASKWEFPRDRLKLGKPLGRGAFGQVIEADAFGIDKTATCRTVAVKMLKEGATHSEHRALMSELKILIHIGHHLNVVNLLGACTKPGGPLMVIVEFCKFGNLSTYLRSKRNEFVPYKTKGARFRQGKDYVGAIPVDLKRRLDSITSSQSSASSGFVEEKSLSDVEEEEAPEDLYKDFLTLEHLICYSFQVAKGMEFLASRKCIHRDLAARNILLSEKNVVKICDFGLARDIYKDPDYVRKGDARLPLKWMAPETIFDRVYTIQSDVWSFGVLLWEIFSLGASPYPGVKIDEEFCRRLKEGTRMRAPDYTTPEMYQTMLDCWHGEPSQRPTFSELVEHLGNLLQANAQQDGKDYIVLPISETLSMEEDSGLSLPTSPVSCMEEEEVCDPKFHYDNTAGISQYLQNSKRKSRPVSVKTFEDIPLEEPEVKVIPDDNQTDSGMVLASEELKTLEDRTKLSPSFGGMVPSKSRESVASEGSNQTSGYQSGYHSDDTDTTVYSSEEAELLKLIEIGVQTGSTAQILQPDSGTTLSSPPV
For a further assay, the target named is DNA topoisomerase 2-beta (Homo sapiens, UniProt Q02880). The experiment in a line: Inhibition of human topoisomerase 2beta after 2 hrs at 37 degC by ELISA. The essentials: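 Sandwich ELISA: standard or sample incubated 2 h at 37°C, then biotin-antibody 1 h at 37°C, then HRP-avidin 1 h at 37°C, then TMB 15–30 min at 37°C in the dark. OD read at 450 nm.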
Chain of DNA topoisomerase 2-beta (Q02880 whole entry): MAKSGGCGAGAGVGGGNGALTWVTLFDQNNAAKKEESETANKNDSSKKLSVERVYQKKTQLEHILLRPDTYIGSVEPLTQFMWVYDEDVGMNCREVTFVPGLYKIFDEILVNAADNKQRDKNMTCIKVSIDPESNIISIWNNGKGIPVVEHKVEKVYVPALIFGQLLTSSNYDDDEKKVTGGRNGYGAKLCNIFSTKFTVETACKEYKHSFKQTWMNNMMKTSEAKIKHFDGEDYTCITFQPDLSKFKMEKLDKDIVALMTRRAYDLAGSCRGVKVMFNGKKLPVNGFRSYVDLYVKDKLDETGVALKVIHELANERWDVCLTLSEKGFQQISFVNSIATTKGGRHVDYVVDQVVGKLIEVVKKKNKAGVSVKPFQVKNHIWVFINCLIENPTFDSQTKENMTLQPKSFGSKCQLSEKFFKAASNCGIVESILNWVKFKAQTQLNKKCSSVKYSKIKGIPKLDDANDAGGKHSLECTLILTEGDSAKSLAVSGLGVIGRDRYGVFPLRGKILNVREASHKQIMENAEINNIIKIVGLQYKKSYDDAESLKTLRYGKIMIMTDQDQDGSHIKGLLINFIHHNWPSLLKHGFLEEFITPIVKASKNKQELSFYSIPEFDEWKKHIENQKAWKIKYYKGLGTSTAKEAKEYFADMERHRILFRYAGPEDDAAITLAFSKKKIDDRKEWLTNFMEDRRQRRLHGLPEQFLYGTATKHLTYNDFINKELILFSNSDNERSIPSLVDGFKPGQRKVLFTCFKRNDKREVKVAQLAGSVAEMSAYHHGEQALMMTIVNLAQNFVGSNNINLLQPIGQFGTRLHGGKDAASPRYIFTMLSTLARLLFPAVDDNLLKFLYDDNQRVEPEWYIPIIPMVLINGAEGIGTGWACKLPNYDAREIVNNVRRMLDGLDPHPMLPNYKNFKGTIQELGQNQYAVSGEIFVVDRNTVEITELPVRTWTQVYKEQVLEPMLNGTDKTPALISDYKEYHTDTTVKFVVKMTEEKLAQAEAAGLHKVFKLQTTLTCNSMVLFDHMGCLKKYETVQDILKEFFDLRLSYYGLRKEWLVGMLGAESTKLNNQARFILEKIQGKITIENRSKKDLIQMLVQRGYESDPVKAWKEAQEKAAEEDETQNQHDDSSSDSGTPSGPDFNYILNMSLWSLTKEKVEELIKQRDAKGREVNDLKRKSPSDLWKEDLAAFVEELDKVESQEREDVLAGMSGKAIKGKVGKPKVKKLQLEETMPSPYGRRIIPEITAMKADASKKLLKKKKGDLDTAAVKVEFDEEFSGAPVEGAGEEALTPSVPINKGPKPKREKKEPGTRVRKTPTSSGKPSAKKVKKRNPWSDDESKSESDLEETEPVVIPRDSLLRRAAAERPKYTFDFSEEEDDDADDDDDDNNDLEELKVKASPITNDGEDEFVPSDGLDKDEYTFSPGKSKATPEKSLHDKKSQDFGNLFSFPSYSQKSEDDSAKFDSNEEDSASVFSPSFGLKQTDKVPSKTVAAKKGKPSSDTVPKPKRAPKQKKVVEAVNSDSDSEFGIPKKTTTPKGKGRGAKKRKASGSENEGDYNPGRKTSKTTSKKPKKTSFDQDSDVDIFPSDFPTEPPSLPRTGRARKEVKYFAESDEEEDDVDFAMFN

For assay [12], the system named is MCF7. Description: Cell cycle arrest in human MCF7 cells assessed as accumulation at G1 phase at 7.1 uM after 24 hrs by propidium iodide staining-based flow cytometry (reference value: 66.4%). The class given is functional. The procedure, abridged: as §1
For assay [13], the system named is MCF7. Description: Induction of apoptosis in human MCF7 cells assessed as necrotic cells at 7.1 uM after 24 hrs by Annexin V-FITC/propidium iodide staining based flow cytometry (reference value: 0.1%). It is filed as functional.
Assay [14] relates to MCF7. The experiment in a line: Induction of apoptosis in human MCF7 cells assessed as BAX expression levels at 7.1 uM after 24 hrs by SYBR Green dye-based RT-PCR analysis (reference value: 196 IU/ml). The class given is functional.
Assay [15] deals with MCF7. The experiment in a line: Cell cycle arrest in human MCF7 cells assessed as accumulation at G2/M phase at 7.1 uM after 24 hrs by propidium iodide staining-based flow cytometry (reference value: 7.2%). It is filed as functional. The procedure, abridged:
as §1

Assay [16] concerns MCF7. Description: Cell cycle arrest in human MCF7 cells assessed as accumulation at subG1 phase at 7.1 uM after 24 hrs by propidium iodide staining-based flow cytometry (reference value: 1.2%). It is filed as functional. The procedure, abridged:
as §1

Assay [17] has as its system MCF7. Description: Cell cycle arrest in human MCF7 cells assessed as accumulation at S phase at 7.1 uM after 24 hrs by propidium iodide staining-based flow cytometry (reference value: 25.2%). It is filed as functional. The essentials:
as §1

Assay [18] has as its system MCF7. The experiment in a line: Induction of apoptosis in human MCF7 cells assessed as early apoptotic cells at 7.1 uM after 24 hrs by Annexin V-FITC/propidium iodide staining based flow cytometry relative to control. It is filed as functional.
Assay [19] has as its target T1, Vascular endothelial growth factor receptor 2. The experiment in a line: Potency index, ratio of sorafenib IC50 to compound IC50 for inhibition of human VEGFR2.

Broadly, the IC50 is the concentration that inhibits the measured activity by half. Low values mean inhibition by little substance, high ones a need for much substance. With `Brc1ccc(-c2cs/c(=N\c3ccc(Nc4ncnc5sc6c(c45)CCCC6)cc3)n2-c2ccccc2)cc1`, in the assay with MCF7 [1], the IC50 came to 37.3 µM. In other words, the double-digit micromolar range.
In the case of `O=C(NNc1ncnc2sc3c(c12)CCCC3)Nc1ccc(Cl)c(C(F)(F)F)c1`, the IC50 in the assay with MCF7 [1] is 53.4 µM.
Still for that read-out and setting: as for `Cc1cccc(Cl)c1NC(=S)Nc1ccc(Nc2ncnc3sc4c(c23)CCCC4)cc1`, the figure is 52.1 µM; as for `O=C(Nc1ccc(Nc2ncnc3sc4c(c23)CCCC4)cc1)Nc1cccc(C(F)(F)F)c1`, 51.7 µM; as for `Cc1cccc(NC(=S)Nc2nnc3c4c5c(sc4ncn23)CCCC5)c1`, 99.9 µM.
The same measure, in the same setting: under `Cc1cccc(NC(=S)Nc2ccc(Nc3ncnc4sc5c(c34)CCCC5)cc2)c1` stands 38.8 µM; under `S=C(Nc1ccccc1)Nc1ccc(Nc2ncnc3sc4c(c23)CCCC4)cc1`, 48.2 µM; under `O=C(NNc1ncnc2sc3c(c12)CCCC3)Nc1cccc(C(F)(F)F)c1`, 22.7 µM.
The same measure, in the same setting: as for `COc1ccc(NC(=S)Nc2ccc(Nc3ncnc4sc5c(c34)CCCC5)cc2)cc1`, the figure is 79.1 µM.
`O=C(Nc1ccc(Nc2ncnc3sc4c(c23)CCCC4)cc1)Nc1c(Cl)cccc1Cl` displayed an IC50 in the assay with MCF7 [1] of 103 µM.
On the same count and under the same terms, as for `Cc1cccc(Cl)c1-n1c(-c2ccc(Br)cc2)co/c1=N\c1ccc(Nc2ncnc3sc4c(c23)CCCC4)cc1`, the figure is 235 µM.
With `O=C(Nc1ccc(Nc2ncnc3sc4c(c23)CCCC4)cc1)Nc1ccc(Cl)c(C(F)(F)F)c1`, the Activity with MCF7 [2] was 7%; in the assay with MCF7 [3], 64223 IU/ml; in the assay with MCF7 [5] it was 77214 IU/ml; with MCF7 [6] it was 21%; in the assay with MCF7 [7], 69%; with MCF7 [8] it was 131 IU/ml. The Activity turned out to be 36.3% in the assay with MCF7 [12]; 3% in the assay on MCF7 [13]; 389968 IU/ml with MCF7 [14]; 16.3% in the assay with MCF7 [15]; 18.2% with MCF7 [16]; 29.2% in the assay on MCF7 [17]. Also, the “Ratio IC50” value in the assay with MCF7 [4] was 1.03 - 1.5; in assay [19] it was 2.1. Further, the results for the IC50 (in the assay with MCF7 [1]; in assay [11]; against DNA topoisomerase 2-beta) were 7.1 µM, 200 nM and 9.29 µM, respectively. Also, the entries for the “fold change (FC)” value in the assay on MCF7 [9], in the assay with MCF7 [10] and in the assay with MCF7 [18] were 15.1, 2.2 and 30, respectively.
In the case of `O=C(NNc1ncnc2sc3c(c12)CCCC3)Nc1c(Cl)cccc1Cl`, in the assay on MCF7 [1], half-maximal inhibition (IC50) required 88.9 µM.
On the same count and under the same terms, as for `Cc1cccc(Cl)c1NC(=O)NNc1ncnc2sc3c(c12)CCCC3`, the figure is 90.2 µM.
Take `S=C(Nc1ccc(Br)cc1)Nc1ccc(Nc2ncnc3sc4c(c23)CCCC4)cc1`: the “Ratio IC50” value with MCF7 [4] is 1.03 - 1.5. This compound displayed an IC50 in the assay on MCF7 [1] of 9.55 µM.
In the same order, the values of `O=C(Nc1ccc(Nc2ncnc3sc4c(c23)CCCC4)cc1)Nc1cc(C(F)(F)F)ccc1F` are 1.03 - 1.5 and 10.3 µM.
In the assay with MCF7 [1], `Cc1cccc(Cl)c1NC(=O)Nc1nnc2c3c4c(sc3ncn12)CCCC4` yielded an IC50 of 29.1 µM.
Same read-out and setting: under `O=C(Nc1cccc(C(F)(F)F)c1)Nc1nnc2c3c4c(sc3ncn12)CCCC4` stands 68.5 µM.
The same measure, in the same setting: under `S=C(Nc1ccccc1)Nc1nnc2c3c4c(sc3ncn12)CCCC4` stands 80.9 µM.
The same measure, in the same setting: under `Cc1cccc(Cl)c1NC(=O)Nc1ccc(Nc2ncnc3sc4c(c23)CCCC4)cc1` stands 53.9 µM; under `S=C(Nc1ccc(Cl)cc1)Nc1ccc(Nc2ncnc3sc4c(c23)CCCC4)cc1`, 51.5 µM.
As to `COc1cccc2c1C(=O)c1c(O)c3c(c(O)c1C2=O)C[C@@](O)(C(=O)CO)C[C@@H]3O[C@H]1C[C@H](N)[C@H](O)[C@H](C)O1` [DOXORUBICIN], the Activity in the assay on MCF7 [3] was determined as 363940 IU/ml; in the assay on MCF7 [5], 1271.6 IU/ml; with MCF7 [8], 8 IU/ml; with MCF7 [14] it was 1824021 IU/ml. Also, the IC50 in the assay with MCF7 [1] stood at 10.6 µM; against DNA topoisomerase 2-beta, 3.5 µM.
As to `Cc1ccc(NC(=S)Nc2ccc(Nc3ncnc4sc5c(c34)CCCC5)cc2)cc1`, in the assay with MCF7 [1], the IC50 was 56.1 µM.
The same measure, in the same setting: as for `O=C(NNc1ncnc2sc3c(c12)CCCC3)Nc1cc(C(F)(F)F)ccc1F`, the figure is 28.2 µM; as for `O=C(Nc1cc(C(F)(F)F)ccc1F)Nc1nnc2c3c4c(sc3ncn12)CCCC4`, 71.9 µM.
